In publication PMC8134988 (Heliyon, 2021):
“And” between values parts separate entries of the source, which are not always exact repeats. Identical values can stand only once.

How the values were obtained:
[1] = In vitro cytotoxicity in U-937 cells; type: cell-based; details: human, U-937 cells (non-infected)
In short: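 Non-infected U-937 cells at 10^5 cells/mL were mixed 1:1 with compound solutions at 200, 50, 12.5 and 3.125 µg/mL, alongside benznidazole, and held 72 h at 37 °C. MTT was added for 3 h, then formazan was dissolved in isopropanol/SDS and read at 570 nm. Viability was expressed versus unexposed cells, mortality as 100 − %viability, and LC50 was obtained by probit analysis.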

[2] = test system: T. cruzi Talahuen strain intracellular amastigotes; experiment: Anti-T. cruzi in vitro assay in intracellular amastigotes; type: cell-based, Trypanosoma cruzi; details: for antitrypanosomal activity class: classified by EC50 in μg/mL; for SI (selectivity index = LC50/EC50): LC50 U-937 / EC50 T. cruzi
[3] = test system: T. cruzi strain HA trypomastigotes; details: ref Garcia et al. 2010; cited from earlier work
[4] = test system: T. cruzi blood trypomastigotes (Talahuen strain); experiment: In vivo therapeutic response in BALB/c mice infected with T. cruzi; set-up: species or system Mus musculus (BALB/c mice); details: at the end of treatment
In short: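 BALB/c mice were inoculated intraperitoneally with 100 blood trypomastigotes of the Tulahuen β-gal strain taken from donor mice. From the first day of parasitaemia, seven groups (n = 6) were dosed orally at 100 mg/kg/day for 25 days with test compound, benznidazole or nothing. Parasitaemia per 0.1 mL blood was counted by hematocrit at TD0, TD25 and PTD30/60/90. Reduction was calculated per mouse against pre-treatment parasitaemia. Mice negative in all tests were scored cured.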

Compound	CC50 at 72 h [1]	antitrypanosomal activity class [2]	inhibition of the presence of the parasite [3]	mice cured [4]	parasitaemia status ([4]; 100 mg/kg/day)	SI (selectivity index = LC50/EC50) [2]
CC(=O)Oc1ccc(/C=C/c2ccc3cccc(OC(C)=O)c3n2)c(OC(C)=O)c1 [Compound 3g, (E)-4-(2-(8-Acetoxyquinolin-2-yl)vinyl)-1,3-phenylene diacetate]	6.9 µg/mL and 17.2 µM	moderate (Moderate activity: 25 μg/mL > EC50 < 50 μg/mL)	–	–	–	–
COc1cccc(/C=C/c2ccc3ccccc3n2)c1OC [(E)-2-(2,3-dimetoxystyryl) quinoline]	–	–	34.1%	–	–	–
O=C(Cn1ccnc1[N+](=O)[O-])NCc1ccccc1 [Benznidazol (BZ), Benznidazol, reference compound]	> 200 µg/mL and 491 µM	–	–	100%	negative	8.7
COc1cc(/C=C/c2ccc3cccc(OC(C)=O)c3n2)ccc1OC(C)=O [Compound 3h, (E)-2-(4-Acetoxy-3-methoxystyryl)quinolin-8-yl acetate]	5.9 µg/mL and 15.6 µM	moderate (Moderate activity: 25 μg/mL > EC50 < 50 μg/mL)	–	–	–	0.2
